Results taken from ChEMBL document CHEMBL4028879, “Structure-Activity Relationship Studies of Pyrimido[5,4-b]indoles as Selective Toll-Like Receptor 4 Ligands” (J Med Chem, 2017).
pEC50: −log10 of the molar value.

Legend:
[1] = Cytotoxicity against C57BL/6 mouse primary BMDC assessed as cell viability at 5 uM after 18 hrs by MTT assay relative to control; format: cell-based; conditions: primary BMDC (bone marrow-derived dendritic cells), read-out: Activity
[2] = target: T1, Toll-like receptor 4 (Mus musculus) (UniProt Q9QUK6); test: Agonist activity at TLR4 in C57BL/6 mouse primary BMDC assessed as induction of IL-6 release at 5 uM after 18 hrs by ELISA relative to N-cyclohexyl-2-(5-methyl-4-oxo-3-phenyl-4,5-dihydro-3H-pyrimido[5,4-b]indol-2-ylthio)acetamide
T1 sequence (whole entry): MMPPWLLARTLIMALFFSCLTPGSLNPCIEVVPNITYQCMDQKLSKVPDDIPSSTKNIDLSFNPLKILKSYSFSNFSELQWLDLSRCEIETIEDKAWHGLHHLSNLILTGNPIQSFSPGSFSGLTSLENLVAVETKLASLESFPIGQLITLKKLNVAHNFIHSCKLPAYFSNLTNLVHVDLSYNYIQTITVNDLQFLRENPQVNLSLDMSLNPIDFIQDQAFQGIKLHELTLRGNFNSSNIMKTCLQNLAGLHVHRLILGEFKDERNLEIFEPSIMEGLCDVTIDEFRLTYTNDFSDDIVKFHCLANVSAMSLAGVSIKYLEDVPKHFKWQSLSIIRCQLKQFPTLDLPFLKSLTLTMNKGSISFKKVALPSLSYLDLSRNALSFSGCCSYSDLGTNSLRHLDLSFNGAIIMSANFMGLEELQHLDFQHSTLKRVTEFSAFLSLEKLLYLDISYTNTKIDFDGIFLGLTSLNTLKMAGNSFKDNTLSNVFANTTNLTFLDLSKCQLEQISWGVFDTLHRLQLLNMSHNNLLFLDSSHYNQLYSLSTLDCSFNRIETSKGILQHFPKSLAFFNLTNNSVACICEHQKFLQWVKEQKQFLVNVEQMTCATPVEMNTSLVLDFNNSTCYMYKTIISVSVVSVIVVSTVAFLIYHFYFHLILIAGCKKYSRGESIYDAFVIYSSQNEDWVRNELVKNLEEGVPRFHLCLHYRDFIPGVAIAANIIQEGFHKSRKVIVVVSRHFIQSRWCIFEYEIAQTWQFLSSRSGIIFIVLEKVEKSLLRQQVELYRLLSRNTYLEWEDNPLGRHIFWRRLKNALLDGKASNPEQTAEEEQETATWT

[3] = target: T2, Toll-like receptor 4 (Homo sapiens, UniProt O00206); test: Agonist activity at human TLR4 expressed in HEK293 blue cells assessed as induction of NF-kappaB activation-mediated SEAP production by measuring AUC after 20 to 24 hrs by colorimetric assay relative to N-cyclohexyl-2-(5-methyl-4-oxo-3-phenyl-4,5-dihydro-3H-pyrimido[5,4-b]indol-2-ylthio)acetamide; format: cell-based
[4] = target: T1, Toll-like receptor 4 (Mus musculus); test: Agonist activity at mouse TLR4 expressed in HEK293 blue cells assessed as induction of NF-kappaB activation-mediated SEAP production by measuring AUC after 20 to 24 hrs by colorimetric assay relative to N-cyclohexyl-2-(5-methyl-4-oxo-3-phenyl-4,5-dihydro-3H-pyrimido[5,4-b]indol-2-ylthio)acetamide; format: cell-based
[5] = target: T2, Toll-like receptor 4; test: Agonist activity at human TLR4 expressed in HEK293 blue cells assessed as induction of NF-kappaB activation-mediated SEAP production after 20 to 24 hrs by colorimetric assay; format: cell-based
Method in brief: (§1)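 HEK-Blue cells expressing human or mouse TLR4, 2.5 × 10⁴/well in DMEM with 10% FBS, pyruvate, glutamine and antibiotics. Graded doses from 20 mM DMSO stocks, final DMSO 0.05%. Supernatants harvested after 20–24 h; SEAP read by colorimetric substrate at 630 nm. EC50 taken as the concentration giving 50% of maximal activation. LPS 100 ng/mL served as positive control.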

[6] = target: T3, Toll-like receptor 4 (Mus musculus, UniProt Q9QUK6); test: Agonist activity at mouse TLR4 expressed in HEK293 blue cells assessed as induction of NF-kappaB activation-mediated SEAP production after 20 to 24 hrs by colorimetric assay; format: cell-based; method in brief: as §1
T3 sequence (Q9QUK6 whole entry): T1 sequence (whole entry)

T2 sequence (O00206 whole entry): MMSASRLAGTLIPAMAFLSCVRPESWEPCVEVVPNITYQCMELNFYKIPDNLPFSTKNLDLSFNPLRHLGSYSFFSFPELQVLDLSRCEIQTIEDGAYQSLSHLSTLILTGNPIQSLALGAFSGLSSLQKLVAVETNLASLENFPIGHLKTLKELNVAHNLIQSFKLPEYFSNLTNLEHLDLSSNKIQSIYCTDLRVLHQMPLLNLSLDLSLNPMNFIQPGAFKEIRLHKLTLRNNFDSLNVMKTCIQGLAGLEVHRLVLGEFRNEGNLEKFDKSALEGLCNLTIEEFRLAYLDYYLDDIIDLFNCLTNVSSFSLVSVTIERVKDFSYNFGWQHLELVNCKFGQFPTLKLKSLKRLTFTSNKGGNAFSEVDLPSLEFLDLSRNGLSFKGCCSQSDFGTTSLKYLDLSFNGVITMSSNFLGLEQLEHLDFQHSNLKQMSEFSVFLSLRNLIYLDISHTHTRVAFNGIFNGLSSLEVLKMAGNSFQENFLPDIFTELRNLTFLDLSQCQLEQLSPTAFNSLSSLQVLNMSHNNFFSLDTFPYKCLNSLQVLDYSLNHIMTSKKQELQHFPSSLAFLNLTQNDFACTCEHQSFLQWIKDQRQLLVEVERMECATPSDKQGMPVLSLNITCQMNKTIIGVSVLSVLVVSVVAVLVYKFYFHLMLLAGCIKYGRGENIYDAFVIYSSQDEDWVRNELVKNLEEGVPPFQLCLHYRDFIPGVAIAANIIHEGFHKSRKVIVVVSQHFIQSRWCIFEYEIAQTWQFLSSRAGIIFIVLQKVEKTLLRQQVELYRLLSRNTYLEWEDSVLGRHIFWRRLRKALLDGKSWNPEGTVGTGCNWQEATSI

Activity [2]	Activity [3]	Activity [4]	pEC50 [5]	pEC50 [6]	SMILES	viability at 18 h, 5 µM [1]
80%	72%	38%	5.67	5.59	Cn1c2ccc(-c3cccc4ccccc34)cc2c2nc(SCC(=O)NC3CCCCC3)n(-c3ccccc3)c(=O)c21	102%
0%	9%	1%	< 5.00	< 5.00	Cn1c2ccccc2c2nc(OCC(=O)NC3CCCCC3)n(-c3ccccc3)c(=O)c21	58%
45%	12%	14%	< 5.00	< 5.00	Cn1c2ccc(C#N)cc2c2nc(SCC(=O)NC3CCCCC3)n(-c3ccccc3)c(=O)c21	107%
0%	17%	3%	< 5.00	< 5.00	Cn1c2ccc(N)cc2c2nc(SCC(=O)NC3CCCCC3)n(-c3ccccc3)c(=O)c21	102%
92%	107%	92%	5.49	5.56	C#Cc1ccc2c(c1)c1nc(SCC(=O)NC3CCCCC3)n(-c3ccccc3)c(=O)c1n2C	81%
0%	7%	3%	< 5.00	< 5.00	O=C(CCSc1nc2c([nH]c3ccccc32)c(=O)n1-c1ccccc1)NC1CCCCC1	58%
3%	20%	6%	< 5.00	< 5.00	Cn1c2cc(C#N)ccc2c2nc(SCC(=O)NC3CCCCC3)n(-c3ccccc3)c(=O)c21	65%
78%	18%	28%	< 5.00	< 5.00	Cc1[nH]c2c(=O)n(-c3ccccc3)c(SCC(=O)NC3CCCCC3)nc2c1C	70%
81%	12%	22%	< 5.00	< 5.00	Cc1c(C)n(C)c2c(=O)n(-c3ccccc3)c(SCC(=O)NC3CCCCC3)nc12	100%
120%	159%	103%	5.45	5.61	Cn1c2ccc(Br)cc2c2nc(SCC(=O)NC3CCCCC3)n(-c3ccccc3)c(=O)c21	63%
0%	9%	1%	< 5.00	< 5.00	O=c1c2[nH]c3ccccc3c2nc(SCCCC2CCCCC2)n1-c1ccccc1	57%
1%	10%	2%	< 5.00	< 5.00	Cn1c2ccccc2c2nc(NCC(=O)NC3CCCCC3)n(-c3ccccc3)c(=O)c21	113%
80%	27%	36%	< 5.00	5.15	O=C(CSc1nc2c3c([nH]c2c(=O)n1-c1ccccc1)CCCC3)NC1CCCCC1	91%
0%	8%	2%	< 5.00	< 5.00	O=C(CCCSc1nc2c([nH]c3ccccc32)c(=O)n1-c1ccccc1)NC1CCCCC1	70%
74%	204%	104%	5.43	5.60	Cn1c2ccc(I)cc2c2nc(SCC(=O)NC3CCCCC3)n(-c3ccccc3)c(=O)c21	75%
1%	17%	5%	< 5.00	< 5.00	Cn1ccc2nc(SCC(=O)NC3CCCCC3)n(-c3ccccc3)c(=O)c21	117%
0%	16%	2%	< 5.00	< 5.00	Cn1c2ccccc2c2nc(S(=O)(=O)CC(=O)NC3CCCCC3)n(-c3ccccc3)c(=O)c21	50%
78%	87%	85%	< 5.00	5.48	Cn1c2ccc(C#C[Si](C)(C)C)cc2c2nc(SCC(=O)NC3CCCCC3)n(-c3ccccc3)c(=O)c21	73%
7%	26%	2%	< 5.00	< 5.00	Cn1c2ccc(NC(=O)c3ccccc3)cc2c2nc(SCC(=O)NC3CCCCC3)n(-c3ccccc3)c(=O)c21	43%
115%	137%	82%	5.13	5.55	O=C(CSc1nc2c3c([nH]c2c(=O)n1-c1ccccc1)CCCCC3)NC1CCCCC1	84%
0%	7%	4%	< 5.00	< 5.00	O=C(CSc1nc2cc[nH]c2c(=O)n1-c1ccccc1)NC1CCCCC1	99%
0%	8%	2%	< 5.00	< 5.00	Cn1c2ccccc2c2nc(NCCC(=O)NC3CCCCC3)n(-c3ccccc3)c(=O)c21	92%
0%	31%	1%	< 5.00	< 5.00	Cn1c2ccc(-c3ccc(-c4ccccc4)cc3)cc2c2nc(SCC(=O)NC3CCCCC3)n(-c3ccccc3)c(=O)c21	23%
0%	28%	3%	< 5.00	< 5.00	Cn1c2ccc(NC(=O)CCC(=O)O)cc2c2nc(SCC(=O)NC3CCCCC3)n(-c3ccccc3)c(=O)c21	75%
73%	40%	34%	< 5.00	5.31	Cn1c2cc(Br)ccc2c2nc(SCC(=O)NC3CCCCC3)n(-c3ccccc3)c(=O)c21	93%
0%	15%	1%	< 5.00	< 5.00	CCCCCCCC(=O)Nc1ccc2c(c1)c1nc(SCC(=O)NC3CCCCC3)n(-c3ccccc3)c(=O)c1n2C	35%
65%	8%	13%	< 5.00	< 5.00	Cn1c2c(c3nc(SCC(=O)NC4CCCCC4)n(-c4ccccc4)c(=O)c31)CCCC2	106%
